In ChEMBL document CHEMBL3112482, “Nonclassical antifolates, part 5. Benzodiazepine analogs as a new class of DHFR inhibitors: synthesis, antitumor testing and molecular modeling study” (Eur J Med Chem, 2014):

Assays:
Type in all cases: functional
Cancer cell lines [1] = assay: Ratio of 5-FU TGI to compound TGI for human ovarian cancer cells
Cancer cell lines [2] = assay: Ratio of 5-FU TGI to compound TGI for human colon cancer cells
Cancer cell lines [3] = assay: Ratio of 5-FU TGI to compound TGI for human non-small cell lung cancer cells
[4] = Cytotoxicity against human leukemia cells at 10 uM after 48 hrs; conditions: Leukemia cell
Cancer cell lines [5] = assay: Ratio of 5-FU GI50 to compound GI50 for human breast cancer cells
In short: (§1)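 Compounds passing the NCI single-dose primary screen were retested across the 60 human tumour cell lines (nine subpanels) over a 5-log dose range. GI50, TGI and LC50 were recorded for each cell line, with 5-fluorouracil run as the reference drug. Subpanel values for compound and 5-FU were then compared.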

Melanoma cell [6] = assay: Ratio of 5-FU LC50 to compound LC50 for human melanoma cells; in short: as §1
[7] = Cytotoxicity against human colon cancer cells at 10 uM after 48 hrs; conditions: Cancer cell lines
In short: (§2)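 Single-dose primary screen in the NCI 60 human tumour cell line panel, run at the NCI facility. The panel covers nine subpanels: leukaemia, non-small cell lung, colon, CNS, melanoma, ovarian, renal, prostate and breast. Read-out was percent growth of treated cells, shown as a mean graph and reported as percent growth inhibition.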

Cancer cell lines [8] = assay: Ratio of 5-FU GI50 to compound GI50 for human CNS cancer cells; in short: as §1
[9] = Cytotoxicity against human non-small cell lung cancer cells at 10 uM after 48 hrs; conditions: Cancer cell lines; in short: as §2
Leukemia cell [10] = assay: Ratio of 5-FU GI50 to compound GI50 for human leukemia cells; in short: as §1
Cancer cell lines [11] = assay: Ratio of 5-FU TGI to compound TGI for human renal cancer cells
Cancer cell lines [12] = assay: Ratio of 5-FU LC50 to compound LC50 for human breast cancer cells; in short: as §1
Cancer cell lines [13] = assay: Ratio of 5-FU GI50 to compound GI50 for human non-small cell lung cancer cells; in short: as §1
Cancer cell lines [14] = assay: Ratio of 5-FU GI50 to compound GI50 for human prostate cancer cells; in short: as §1
[15] = Cytotoxicity against human melanoma cells at 10 uM after 48 hrs; conditions: Melanoma cell; in short: as §2
Cancer cell lines [16] = assay: Ratio of 5-FU TGI to compound TGI for human prostate cancer cells
Cancer cell lines [17] = assay: Ratio of 5-FU LC50 to compound LC50 for human renal cancer cells; in short: as §1
CCRF-CEM = assay: Growth inhibition of human CCRF-CEM cells at 10 uM after 48 hrs; conditions: read-out: GI; in short: as §2
Leukemia cell [18] = assay: Ratio of 5-FU LC50 to compound LC50 for human leukemia cells; in short: as §1
Melanoma cell [19] = assay: Ratio of 5-FU GI50 to compound GI50 for human melanoma cells; in short: as §1
[20] = Cytotoxicity against human CNS cancer cells at 10 uM after 48 hrs; conditions: Cancer cell lines
Cancer cell lines [21] = assay: Ratio of 5-FU GI50 to compound GI50 for human ovarian cancer cells; in short: as §1
HOP-62 = assay: Growth inhibition of human HOP62 cells at 10 uM after 48 hrs; conditions: HOP-62, 48 h, read-out: GI; in short: as §2
[22] = Cytotoxicity against human prostate cancer cells at 10 uM after 48 hrs; conditions: Cancer cell lines
Cancer cell lines [23] = assay: Ratio of 5-FU LC50 to compound LC50 for human CNS cancer cells; in short: as §1
SN12C = assay: Growth inhibition of human SN12C cells at 10 uM after 48 hrs; conditions: read-out: GI
In short: (§3)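 NCI 60-cell-line disease-oriented human tumor panel, single-dose primary screen at 10 µM. Data given as mean-graph percent growth of treated cells, reported as percent growth inhibition (GI %).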

COLO 205 = assay: Growth inhibition of human COLO205 cells at 10 uM after 48 hrs; conditions: COLO 205, 48 h, read-out: GI; in short: as §2
DU-145 = assay: Growth inhibition of human DU145 cells at 10 uM after 48 hrs; conditions: DU-145, 48 h, read-out: GI; in short: as §2
786-0 = assay: Growth inhibition of human 786-0 cells at 10 uM after 48 hrs; conditions: 786-0, 48 h, read-out: GI; in short: as §2
BT-549 = assay: Growth inhibition of human BT549 cells at 10 uM after 48 hrs; conditions: BT-549, 48 h, read-out: GI; in short: as §2
MDA-MB-468 = assay: Growth inhibition of human MDA-MB-468 cells at 10 uM after 48 hrs; conditions: MDA-MB-468, 48 h, read-out: GI; in short: as §2
CAKI-1 = assay: Growth inhibition of human CAKI-1 cells at 10 uM after 48 hrs; conditions: CAKI-1, 48 h, read-out: GI; in short: as §2
ACHN = assay: Growth inhibition of human ACHN cells at 10 uM after 48 hrs; conditions: read-out: GI; in short: as §2
HCT-116 = assay: Growth inhibition of human HCT116 cells at 10 uM after 48 hrs; conditions: HCT-116, 48 h, read-out: GI; in short: as §2
SK-MEL-2 = assay: Growth inhibition of human SK-MEL-2 cells at 10 uM after 48 hrs; conditions: SK-MEL-2, 48 h, read-out: GI; in short: as §3
SF-295 = assay: Growth inhibition of human SF295 cells at 10 uM after 48 hrs; conditions: SF-295, 48 h, read-out: GI; in short: as §3
U-251 = assay: Growth inhibition of human U251 cells at 10 uM after 48 hrs; conditions: U-251, 48 h, read-out: GI; in short: as §3
Malme-3M = assay: Growth inhibition of human MALME-3M cells at 10 uM after 48 hrs; conditions: read-out: GI; in short: as §2
NCI-H226 = assay: Growth inhibition of human NCI-H226 cells at 10 uM after 48 hrs; conditions: NCI-H226, 48 h, read-out: GI; in short: as §2
LOX IMVI = assay: Growth inhibition of human LOXIMVI cells at 10 uM after 48 hrs; conditions: read-out: GI; in short: as §2
KM12 = assay: Growth inhibition of human KM12 cells at 10 uM after 48 hrs; conditions: KM12, 48 h, read-out: GI; in short: as §2
HT-29 = assay: Growth inhibition of human HT-29 cells at 10 uM after 48 hrs; conditions: HT-29, 48 h, read-out: GI; in short: as §2
[24] = Growth inhibition of human RXF393 cells at 10 uM after 48 hrs; conditions: RXF 393, 48 h, read-out: GI; in short: as §2
NCI-H522 = assay: Growth inhibition of human NCI-H522 cells at 10 uM after 48 hrs; conditions: NCI-H522, 48 h, read-out: GI; in short: as §2
OVCAR-8 = assay: Growth inhibition of human OVCAR8 cells at 10 uM after 48 hrs; conditions: OVCAR-8, 48 h, read-out: GI; in short: as §2
MDA-MB-435 = assay: Growth inhibition of human MDA-MB-435 cells at 10 uM after 48 hrs; conditions: MDA-MB-435, 48 h, read-out: GI; in short: as §2
[25] = read-out: LC50 (the source's name)

## COc1cc(/C=C2\CCCc3c2nc(N)nc3-c2cc(OC)c(OC)c(OC)c2)cc(OC)c1OC
Cancer cell lines [1]
  Ratio: 15
Cancer cell lines [2]
  Ratio: 15
Cancer cell lines [3]
  Ratio: 15
[4]
  GI50: 1.3 µM
  LC50: > 100 µM
  TGI: 36.5 µM
Cancer cell lines [5]
  RatioGI50: 15
Melanoma cell [6]
  RatioLC50: 15
[7]
  GI50: 1.1 µM
  TGI: 2.6 µM
[7]; [25]
  CC50: 68.3 µM
Cancer cell lines [8]
  RatioGI50: 15
[9]
  GI50: 1.7 µM
  TGI: 42.5 µM
[9]; [25]
  CC50: > 100 µM
Leukemia cell [10]
  RatioGI50: 15
Cancer cell lines [11]
  Ratio: 15
Cancer cell lines [12]
  RatioLC50: 15
Cancer cell lines [13]
  RatioGI50: 15
Cancer cell lines [14]
  RatioGI50: 15
[15]
  GI50: 1.3 µM
  TGI: 20 µM
[15]; [25]
  CC50: > 100 µM
Cancer cell lines [16]
  Ratio: 15
Cancer cell lines [17]
  RatioLC50: 15
CCRF-CEM
  inhibition of growth at 10 µM: 97.1%
Leukemia cell [18]
  RatioLC50: 15
Melanoma cell [19]
  RatioGI50: 15
[20]
  GI50: 3.3 µM
  TGI: > 100 µM
[20]; [25]
  CC50: > 100 µM
Cancer cell lines [21]
  RatioGI50: 15
HOP-62
  inhibition of growth at 10 µM: 82.2%
[22]
  GI50: 2.7 µM
  LC50: > 100 µM
  TGI: > 100 µM
Cancer cell lines [23]
  RatioLC50: 15

## COc1ccc(/C=C2\CCCC3=C(c4ccc(OC)cc4)Nc4ccccc4N=C32)cc1
SN12C
  inhibition of growth at 10 µM: < 30%
COLO 205
  inhibition of growth at 10 µM: < 30%
DU-145
  inhibition of growth at 10 µM: < 30%
786-0
  inhibition of growth at 10 µM: < 30%
BT-549
  inhibition of growth at 10 µM: < 30%
MDA-MB-468
  inhibition of growth at 10 µM: 56.4%
CAKI-1
  inhibition of growth at 10 µM: < 30%
ACHN
  inhibition of growth at 10 µM: < 30%
HCT-116
  inhibition of growth at 10 µM: 61.9%
SK-MEL-2
  inhibition of growth at 10 µM: < 30%
SF-295
  inhibition of growth at 10 µM: < 30%
U-251
  inhibition of growth at 10 µM: < 30%
Malme-3M
  inhibition of growth at 10 µM: < 30%
NCI-H226
  inhibition of growth at 10 µM: < 30%
CCRF-CEM
  inhibition of growth at 10 µM: < 30%
LOX IMVI
  inhibition of growth at 10 µM: 42.6%
KM12
  inhibition of growth at 10 µM: 72.5%
HT-29
  inhibition of growth at 10 µM: < 30%
[24]
  inhibition of growth at 10 µM: < 30%
NCI-H522
  inhibition of growth at 10 µM: 93.4%
HOP-62
  inhibition of growth at 10 µM: < 30%
OVCAR-8
  inhibition of growth at 10 µM: < 30%
MDA-MB-435
  inhibition of growth at 10 µM: 86.2%
